Data published in paper PMC2655349 (Nuclear medicine and biology, 2009).
Like-named read-outs stand apart in the source and are kept apart here.

What was measured:
[1] = rats, ref [11], cited from earlier work
[2] = radiopharmaceutical biodistribution in rats following intravenous injection; format: in vivo, rat; conditions: male rats, i.v.; for Percentage of Injected Dose per Organ, Blood: blood assumed 7% of body mass
How it was run: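 67Ga-labelled chelate prepared with ligand in ethanol containing acetylacetone at 70°C for 20 min, diluted with saline to 5–10% ethanol, filtered, purity checked by C18 TLC. Given 1–5 μCi (0.037–0.185 MBq) via femoral vein to ether-anaesthetised male Sprague-Dawley rats. Organs sampled at 1 min and 2 h. Data given as %ID/organ and %ID/g wet tissue; blood taken as 7% and muscle as 42% of body mass.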

[3] = 60-minutes rather than 120-minutes post-injection
[4] = 1 min, based on % injected dose per gram

Compound	Heart/Blood ratio [1, 3]	Heart/Liver ratio [1, 3]	Heart/Lung ratio [1, 3]	Heart/Blood ratio [1, 4]	Heart/Liver ratio [1, 4]	Heart/Lung ratio [1, 4]	Percentage of Injected Dose per Organ, Brain ([2]; 1 min post-injection)	Percentage of Injected Dose per Organ, Heart ([2]; 1 min post-injection)	Percentage of Injected Dose per Organ, Kidney (1) ([2]; 1 min post-injection)	Percentage of Injected Dose per Organ, Liver ([2]; 1 min post-injection)	Percentage of Injected Dose per Organ, Lungs ([2]; 1 min post-injection)	Percentage of Injected Dose per Organ, Spleen ([2]; 1 min post-injection)	Percentage of Injected Dose per Organ, Blood ([2]; 1 min post-injection)	Percentage of Injected Dose per Organ, Brain ([2]; 120 min post-injection)	Percentage of Injected Dose per Organ, Heart ([2]; 120 min post-injection)	Percentage of Injected Dose per Organ, Kidney (1) ([2]; 120 min post-injection)	Percentage of Injected Dose per Organ, Lungs ([2]; 120 min post-injection)	Percentage of Injected Dose per Organ, Spleen ([2]; 120 min post-injection)	Percentage of Injected Dose per Organ, Blood ([2]; 120 min post-injection)
[C-]#[N+]CC(C)(C)OC.[C-]#[N+]CC(C)(C)OC.[C-]#[N+]CC(C)(C)OC.[C-]#[N+]CC(C)(C)OC.[C-]#[N+]CC(C)(C)OC.[C-]#[N+]CC(C)(C)OC.[Tc] [[^99mTc]Tc-Sestamibi^1+, [^99mTc]Tc-sestamibi]	208 ± 25	5.3 ± 1.7	6.5 ± 1.7	11.1 ± 0.2	1.7 ± 0.1	1.3 ± 0.2													
[86Rb+].[Cl-] [[^86Rb]RbCl, [^86Rb]rubidium chloride]							0.08 ± 0.01 Percentage of Injected Dose per Organ	2.86 ± 0.38 Percentage of Injected Dose per Organ	6.7 ± 1.1 Percentage of Injected Dose per Organ	5.4 ± 0.8 Percentage of Injected Dose per Organ	2.0 ± 0.3 Percentage of Injected Dose per Organ	0.32 ± 0.08 Percentage of Injected Dose per Organ	3.61 ± 0.28 Percentage of Injected Dose per Organ	0.12 ± 0.01 Percentage of Injected Dose per Organ	0.69 ± 0.02 Percentage of Injected Dose per Organ	1.01 ± 0.04 Percentage of Injected Dose per Organ	1.11 ± 0.01 Percentage of Injected Dose per Organ	0.71 ± 0.13 Percentage of Injected Dose per Organ	1.43 ± 0.08 Percentage of Injected Dose per Organ
